Data set [1] concerns Staphylococcus aureus. The data set is described as follows: Antibacterial activity against methicillin-resistant Staphylococcus aureus ATCC 43300 after 18 to 24 hrs by spectrophotometric analysis. Format: functional, organism-based.
Data set [2] has as its system Staphylococcus aureus. The data set can be described thus: Antibacterial activity against methicillin-resistant Staphylococcus aureus CIMRSA5 after 18 to 24 hrs by spectrophotometric analysis. The format is functional, organism-based.
Data set [3] deals with Staphylococcus aureus. The data set is described as follows: Antibacterial activity against methicillin-resistant Staphylococcus aureus CIMRSA2 after 18 to 24 hrs by spectrophotometric analysis. The format is functional, organism-based.
In the next data set the test system is Escherichia coli. The data set can be described thus: Antibacterial activity against Escherichia coli ATCC 25922 after 18 to 24 hrs by spectrophotometric analysis. The format is functional, organism-based.
In data set [4] the target is DNA gyrase (Staphylococcus aureus) (UniProt P0A0K8+P20831). The data set can be described thus: (§1) Inhibition of supercoiling activity of Staphylococcus aureus DNA gyrase using relaxed pHOT1 plasmid DNA after 60 mins using ethidium bromide staining by […]electrophoresis analysis. Format: protein-complex assay.
The subject of data set [5] is Staphylococcus aureus. The data set is described as follows: Antibacterial activity against methicillin-resistant Staphylococcus aureus CIMRSA3 after 18 to 24 hrs by spectrophotometric analysis. The format is functional, organism-based.
Data set [6] relates to Staphylococcus aureus. The data set is described as follows: Antibacterial activity against methicillin-resistant Staphylococcus aureus CIMRSA1 after 18 to 24 hrs by spectrophotometric analysis. The format is functional, organism-based.
The test system of data set [7] is Staphylococcus aureus. The data set is described as follows: Antibacterial activity against methicillin-resistant Staphylococcus aureus CIMRSA6 after 18 to 24 hrs by spectrophotometric analysis. The format is functional, organism-based.
Data set [8] relates to Staphylococcus aureus. The data set is described as follows: Antibacterial activity against methicillin-resistant Staphylococcus aureus CIMRSA7 after 18 to 24 hrs by spectrophotometric analysis. The format is functional, organism-based.
The test system of data set [9] is Staphylococcus aureus. The data set is described as follows: Antibacterial activity against methicillin-resistant Staphylococcus aureus CIMRSA4 after 18 to 24 hrs by spectrophotometric analysis. Format: functional, organism-based.
Data set [10] can be described thus: Therapeutic index, ratio of IC50 for human PBMC to IC50 for methicillin-resistant Staphylococcus aureus ATCC 43300. The conditions noted are these: read-out: Ratio IC50. A digest of the protocol: (§2)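 Therapeutic index is PBMC cytotoxicity IC50 divided by the antibacterial IC50 against each MRSA strain. PBMCs came from healthy volunteers, and their viability was read by CTG luminescent cell viability assay. Experiments were run in triplicate (N = 3).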

A short description of data set [11]: Therapeutic index, ratio of IC50 for human PBMC to IC50 for methicillin-resistant Staphylococcus aureus CIMRSA4. As to conditions: read-out: Ratio IC50. A digest of the protocol: as §2
Data set [12] can be described thus: Therapeutic index, ratio of IC50 for human PBMC to IC50 for methicillin-resistant Staphylococcus aureus CIMRSA3. The conditions noted are these: read-out: Ratio IC50. In short, it runs like this:
as §2

Another data set has as its target DNA gyrase (Staphylococcus aureus, UniProt P0A0K8+P20831). Described as §1. Format: protein-complex assay.
The nature of data set [13]: Therapeutic index, ratio of IC50 for human PBMC to IC50 for methicillin-resistant Staphylococcus aureus CIMRSA5. As to conditions: read-out: Ratio IC50. In short, it runs like this:
as §2

Data set [14] can be described thus: Therapeutic index, ratio of IC50 for human PBMC to IC50 for methicillin-resistant Staphylococcus aureus CIMRSA1. The conditions noted are these: read-out: Ratio IC50. A digest of the protocol:
as §2

For a further data set, the system named is Vero. The data set is described as follows: Cytotoxicity against African green monkey Vero cells after 3 days by CTG luminescent cell viability assay. Format: cell-based. The conditions noted are these: Chlorocebus sabaeus, 72 h.
Data set [15] in a line: Therapeutic index, ratio of IC50 for human PBMC to IC50 for methicillin-resistant Staphylococcus aureus CIMRSA7. As to conditions: read-out: Ratio IC50. A digest of the protocol:
as §2

Data set [16] is described as follows: Therapeutic index, ratio of IC50 for human PBMC to IC50 for methicillin-resistant Staphylococcus aureus CIMRSA6. As to conditions: read-out: Ratio IC50. A digest of the protocol:
as §2

Data set [17] can be described thus: Therapeutic index, ratio of IC50 for human PBMC to IC50 for methicillin-resistant Staphylococcus aureus CIMRSA2. As to conditions: read-out: Ratio IC50. In short, it runs like this: as §2
A further data set concerns PBMC. The data set can be described thus: Cytotoxicity against human PBMC after 3 days by CTG luminescent cell viability assay. Format: cell-based. As to conditions: 72 h.
Data set [18] is described as follows: Ratio of IC50 for human PBMC to IC50 for African green monkey Vero cells. The format is cell-based. As to conditions: human PBMC versus Vero cells, read-out: Ratio IC50.

SMILES strings stand for the structures. In brackets after ≈: the same amount, converted by molar mass. Activity calls are given as the source filed them. The calls are words filed in the database; no cut-off is given here.

DNA gyrase (Staphylococcus aureus), sequence (P0A0K8 2-644 limits assumed): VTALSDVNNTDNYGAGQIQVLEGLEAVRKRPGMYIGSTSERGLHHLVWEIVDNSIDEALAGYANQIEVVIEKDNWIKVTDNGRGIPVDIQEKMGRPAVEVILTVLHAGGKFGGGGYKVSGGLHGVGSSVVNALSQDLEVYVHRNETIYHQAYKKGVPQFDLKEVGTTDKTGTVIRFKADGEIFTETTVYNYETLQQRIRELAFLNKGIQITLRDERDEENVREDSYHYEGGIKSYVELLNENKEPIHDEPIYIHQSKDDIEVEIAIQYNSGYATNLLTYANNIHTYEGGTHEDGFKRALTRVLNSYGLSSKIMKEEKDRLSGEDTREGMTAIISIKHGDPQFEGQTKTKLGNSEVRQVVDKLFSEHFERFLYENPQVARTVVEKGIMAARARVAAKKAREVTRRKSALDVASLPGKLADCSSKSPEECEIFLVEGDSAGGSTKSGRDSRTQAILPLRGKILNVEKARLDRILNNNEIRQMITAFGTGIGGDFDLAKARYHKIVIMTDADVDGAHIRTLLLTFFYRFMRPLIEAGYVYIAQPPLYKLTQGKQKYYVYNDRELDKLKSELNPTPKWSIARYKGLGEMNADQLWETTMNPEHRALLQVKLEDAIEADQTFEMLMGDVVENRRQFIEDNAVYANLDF
DNA gyrase (Staphylococcus aureus), sequence (P20831 whole entry partner): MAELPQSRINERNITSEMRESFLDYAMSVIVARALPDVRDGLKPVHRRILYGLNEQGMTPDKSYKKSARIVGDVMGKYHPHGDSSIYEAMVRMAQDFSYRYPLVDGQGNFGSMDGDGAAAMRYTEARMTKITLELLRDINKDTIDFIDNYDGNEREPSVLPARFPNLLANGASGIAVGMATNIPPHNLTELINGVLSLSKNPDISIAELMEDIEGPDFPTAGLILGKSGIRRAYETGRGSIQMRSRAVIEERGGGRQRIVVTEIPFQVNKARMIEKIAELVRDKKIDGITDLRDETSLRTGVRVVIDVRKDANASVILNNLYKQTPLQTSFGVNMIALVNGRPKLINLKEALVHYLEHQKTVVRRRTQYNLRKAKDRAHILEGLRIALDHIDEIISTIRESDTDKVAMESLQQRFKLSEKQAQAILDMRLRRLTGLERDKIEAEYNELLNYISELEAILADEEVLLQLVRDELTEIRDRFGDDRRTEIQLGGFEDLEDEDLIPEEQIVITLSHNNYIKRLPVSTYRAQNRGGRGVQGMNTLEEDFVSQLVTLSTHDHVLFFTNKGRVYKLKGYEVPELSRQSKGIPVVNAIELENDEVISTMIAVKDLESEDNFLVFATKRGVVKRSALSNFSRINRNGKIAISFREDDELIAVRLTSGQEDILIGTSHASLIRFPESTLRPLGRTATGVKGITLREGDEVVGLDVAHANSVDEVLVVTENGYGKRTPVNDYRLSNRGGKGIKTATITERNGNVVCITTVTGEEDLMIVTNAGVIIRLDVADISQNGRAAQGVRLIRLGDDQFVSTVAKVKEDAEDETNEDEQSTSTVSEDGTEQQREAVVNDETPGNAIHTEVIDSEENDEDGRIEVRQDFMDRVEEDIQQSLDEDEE
DNA gyrase, sequence (P0A0K8 whole entry): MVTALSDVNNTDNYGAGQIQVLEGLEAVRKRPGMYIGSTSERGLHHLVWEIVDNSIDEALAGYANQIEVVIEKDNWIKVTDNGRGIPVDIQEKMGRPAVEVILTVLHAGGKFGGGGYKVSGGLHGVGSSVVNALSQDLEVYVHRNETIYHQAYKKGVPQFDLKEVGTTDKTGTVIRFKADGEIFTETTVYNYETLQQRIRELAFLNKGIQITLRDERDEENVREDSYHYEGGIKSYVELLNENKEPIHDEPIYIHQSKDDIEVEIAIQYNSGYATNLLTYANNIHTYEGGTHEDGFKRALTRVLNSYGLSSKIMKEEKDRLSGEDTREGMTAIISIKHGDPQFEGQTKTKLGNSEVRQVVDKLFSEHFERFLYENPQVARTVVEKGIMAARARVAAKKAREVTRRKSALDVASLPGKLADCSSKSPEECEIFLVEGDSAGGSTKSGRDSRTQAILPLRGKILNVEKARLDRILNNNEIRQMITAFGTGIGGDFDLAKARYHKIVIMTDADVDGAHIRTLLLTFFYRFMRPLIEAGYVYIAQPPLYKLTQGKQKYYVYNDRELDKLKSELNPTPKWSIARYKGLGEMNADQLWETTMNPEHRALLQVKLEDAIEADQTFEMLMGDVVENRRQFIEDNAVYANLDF
DNA gyrase, sequence (P20831 whole entry): as the sequence (P20831 whole entry partner) above

For orientation: IC50 means the concentration that gives 50% inhibition. As for `CCCCCCCCCCCCCCCC(=O)Oc1ccc(/C=C/C(=O)/C=C/c2ccc(OC(=O)CCCCCCCCCCCCCCC)c(OC)c2)cc1OC`, the IC50 in the data set with Staphylococcus aureus [1], in the data set with Staphylococcus aureus [2], in the data set with Staphylococcus aureus [3], with Escherichia coli, in the data set on Staphylococcus aureus [5] and in the data set with Staphylococcus aureus [6] was > 1000 µg/mL each time. In addition, the IC50 in the data set with Staphylococcus aureus [7], with Staphylococcus aureus [8] and in the data set with Staphylococcus aureus [9] was > 1000 µg/mL each time. Further, the inhibition entry in [4] is “inactive”.

A word on the MIC: it is the lowest concentration found to suppress growth. As for `CCCCCCCCCCCCCC#CC(=O)Oc1ccc(/C=C/C(=O)/C=C/c2ccc(OC(=O)C#CCCCCCCCCCCCCC)c(OC)c2)cc1OC`, the IC50 in the data set with Staphylococcus aureus [1] is 39.5 µg/mL (≈ 49.7 µM); with Staphylococcus aureus [2], 25.4 µg/mL (≈ 31.9 µM); with Staphylococcus aureus [3], 34.9 µg/mL (≈ 43.9 µM); with Escherichia coli, > 1000 µg/mL; against DNA gyrase, 126 µM; in the data set on Staphylococcus aureus [5], 34.2 µg/mL (≈ 43 µM). Besides, the IC50 is 30.3 µg/mL (≈ 38.1 µM) in the data set with Staphylococcus aureus [6]; > 100 µg/mL in the data set with Vero; 38.9 µg/mL (≈ 48.9 µM) in the data set with Staphylococcus aureus [7]; 247 µg/mL (≈ 310 µM) with PBMC; 34.2 µg/mL (≈ 43 µM) in the data set on Staphylococcus aureus [8]; 24.9 µg/mL (≈ 31.3 µM) in the data set on Staphylococcus aureus [9]. Further, the minimum inhibitory concentration (MIC) against Staphylococcus aureus [1] came out at 62.5 µg/mL (≈ 78.6 µM); in the data set on Staphylococcus aureus [2], 31.3 µg/mL (≈ 39.4 µM); with Staphylococcus aureus [3], 62.5 µg/mL (≈ 78.6 µM); with Staphylococcus aureus [5] it was 62.5 µg/mL (≈ 78.6 µM); in the data set with Staphylococcus aureus [6] it was 62.5 µg/mL (≈ 78.6 µM); against Staphylococcus aureus [7], 62.5 µg/mL (≈ 78.6 µM). Further, the MIC against Staphylococcus aureus [8] worked out at 62.5 µg/mL (≈ 78.6 µM); with Staphylococcus aureus [9], 31.3 µg/mL (≈ 39.4 µM). In addition, the selectivity ratio was determined as 6.2 in [10]; 9.9 in [11]; 7.2 in data set [12]; 9.7 in data set [13]; 8.1 in data set [14]; 7.2 in data set [15]. Besides, the selectivity ratio in data set [16] is 6.3; in [17], 7.1.

As to `CCCCCCCCCCCCCCCC(=O)O` [PALMITIC ACID], the IC50 in the data set with Staphylococcus aureus [1], in the data set with Staphylococcus aureus [2], with Staphylococcus aureus [3], in the data set on Escherichia coli, in the data set with Staphylococcus aureus [5] and with Staphylococcus aureus [6] was > 1000 µg/mL throughout. Besides, the IC50 in the data set with Staphylococcus aureus [7], in the data set on Staphylococcus aureus [8] and in the data set on Staphylococcus aureus [9] was > 1000 µg/mL in each case.

Take `COc1cccc(OC)c1C(=O)N[C@@H]1C(=O)N2[C@@H]1SC(C)(C)[C@@H]2C(=O)O` [METHICILLIN]: the IC50 was 0.98 µg/mL (≈ 2.58 µM) in the data set on Staphylococcus aureus [1]; 1.9 µg/mL (≈ 4.99 µM) with Staphylococcus aureus [2]; 11.8 µg/mL (≈ 31 µM) in the data set with Staphylococcus aureus [3]; > 1000 µg/mL in the data set on Escherichia coli; 2.2 µg/mL (≈ 5.78 µM) with Staphylococcus aureus [5]; 2.2 µg/mL (≈ 5.78 µM) in the data set on Staphylococcus aureus [6]. The IC50 with Staphylococcus aureus [7] came out at 1.2 µg/mL (≈ 3.15 µM); in the data set on Staphylococcus aureus [8], 1.3 µg/mL (≈ 3.42 µM); in the data set on Staphylococcus aureus [9], 11.8 µg/mL (≈ 31 µM). In addition, the MIC came out at 1.95 µg/mL (≈ 5.13 µM) with Staphylococcus aureus [1]; 3.9 µg/mL (≈ 10.3 µM) in the data set with Staphylococcus aureus [2]; 31.3 µg/mL (≈ 82.3 µM) in the data set with Staphylococcus aureus [3]; 3.9 µg/mL (≈ 10.3 µM) against Staphylococcus aureus [5]; 7.8 µg/mL (≈ 20.5 µM) in the data set with Staphylococcus aureus [6]; 3.9 µg/mL (≈ 10.3 µM) against Staphylococcus aureus [8]. In addition, the MIC with Staphylococcus aureus [9] stood at 31.3 µg/mL (≈ 82.3 µM).

Turning to `COc1cc(/C=C/C(=O)/C=C/c2ccc(O)c(OC)c2)ccc1O`, the IC50 in the data set on Staphylococcus aureus [1] was 111 µg/mL (≈ 341 µM); in the data set on Staphylococcus aureus [2] it was 202 µg/mL (≈ 620 µM); in the data set on Staphylococcus aureus [3], 133 µg/mL (≈ 409 µM); in the data set with Escherichia coli, > 1000 µg/mL; in the data set on Staphylococcus aureus [5], 124 µg/mL (≈ 379 µM); in the data set on Staphylococcus aureus [6] it was 141 µg/mL (≈ 432 µM). For the same compound, the IC50 was 5.7 µg/mL (≈ 17.5 µM) in the data set with Vero; 195 µg/mL (≈ 597 µM) in the data set on Staphylococcus aureus [7]; 46.9 µg/mL (≈ 144 µM) with PBMC; 303 µg/mL (≈ 929 µM) in the data set on Staphylococcus aureus [8]; 185 µg/mL (≈ 567 µM) in the data set with Staphylococcus aureus [9]. The MIC against Staphylococcus aureus [1] stood at 250 µg/mL (≈ 766 µM); with Staphylococcus aureus [2], 500 µg/mL (≈ 1530 µM); against Staphylococcus aureus [3], 250 µg/mL (≈ 766 µM); in the data set on Staphylococcus aureus [5], 250 µg/mL (≈ 766 µM); in the data set with Staphylococcus aureus [6] it was 250 µg/mL (≈ 766 µM); in the data set on Staphylococcus aureus [7], 500 µg/mL (≈ 1530 µM). Besides, the MIC with Staphylococcus aureus [8] and against Staphylococcus aureus [9] was 500 µg/mL (≈ 1530 µM) throughout. Besides, the selectivity ratio in [10] worked out at 0.4; in data set [11], 0.3; in data set [12], 0.4; in data set [13], 0.2; in data set [14] it was 0.3; in [18], 8.2. Further, the selectivity ratio in data set [15] is 0.2; in data set [16], 0.2; in data set [17] it was 0.4. The inhibition entry in data set [4] was “inactive”.

These data come from ChEMBL document CHEMBL3632517, “Chemical conjugation of 2-hexadecynoic acid to C5-curcumin enhances its antibacterial activity against multi-drug resistant bacteria” (Bioorg Med Chem Lett, 2015).
